Data published in ChEMBL document CHEMBL2401699, “4-Amino-7-chloroquinolines: probing ligand efficiency provides botulinum neurotoxin serotype A light chain inhibitors with significant antiprotozoal activity” (J Med Chem, 2013).

Key:
[1] = test system: Plasmodium falciparum; assay: Antimalarial activity against multi drug resistant Plasmodium falciparum TM91C235 after 72 hrs by MSF assay; assay type: functional, organism-based; details: TM91C235, 72 h
[2] = Selectivity index, ratio of IC50 for human HepG2 cells to IC50 for Plasmodium falciparum W2; assay type: toxicity, cell-based; details: read-out: Ratio IC50
[3] = Selectivity index, ratio of IC50 for human HepG2 cells to IC50 for Plasmodium falciparum TM91C235; assay type: toxicity, cell-based; details: read-out: Ratio IC50
[4] = test system: HepG2; assay: Cytotoxicity against human HepG2 cells after 48 hrs by MTT assay; assay type: cell-based; details: HepG2, 48 h
[5] = test system: Plasmodium falciparum; assay: Antimalarial activity against chloroquine-resistant Plasmodium falciparum W2 after 72 hrs by MSF assay; assay type: functional, organism-based; details: W2, 72 h
[6] = test system: Plasmodium falciparum; assay: Antimalarial activity against chloroquine-sensitive Plasmodium falciparum D6 after 72 hrs by MSF assay; assay type: functional, organism-based; details: D6, 72 h
[7] = molecular target: Botulinum neurotoxin type A (Clostridium botulinum) (UniProt P0DPI0); assay: Inhibition of Clostridium botulinum recombinant BoNT/A light chain at […] by reverse-phase HPLC analysis
Chain of Botulinum neurotoxin type A (Clostridium botulinum) (P0DPI0 2-448 limits assumed): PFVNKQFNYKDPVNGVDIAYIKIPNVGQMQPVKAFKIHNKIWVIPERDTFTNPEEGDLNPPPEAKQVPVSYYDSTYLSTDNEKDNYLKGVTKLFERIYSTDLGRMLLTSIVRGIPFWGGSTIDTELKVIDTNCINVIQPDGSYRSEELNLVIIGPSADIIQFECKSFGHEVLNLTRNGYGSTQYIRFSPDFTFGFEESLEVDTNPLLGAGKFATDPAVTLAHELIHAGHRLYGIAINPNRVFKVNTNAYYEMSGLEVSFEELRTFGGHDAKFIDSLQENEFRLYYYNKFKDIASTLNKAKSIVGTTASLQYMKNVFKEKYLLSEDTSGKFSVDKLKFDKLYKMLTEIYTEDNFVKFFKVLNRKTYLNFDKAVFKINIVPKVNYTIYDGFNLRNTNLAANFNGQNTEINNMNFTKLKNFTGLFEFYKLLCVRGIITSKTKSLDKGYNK
Procedure, shortened: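 Recombinant BoNT/A light chain was tested with a synthetic SNAP-25 187–203 peptide substrate (N-acetylated, C-aminated). The mix held 40 mM HEPES-0.05% Tween pH 7.3, 0.5 mg/ml BSA, 1 mM DTT, excess zinc and 20 µM inhibitor, at 37 °C, quenched with TFA. Cleaved and uncleaved peptide were separated by reverse-phase HPLC, and peak areas gave reaction rates and % inhibition.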

[8] = Selectivity index, ratio of IC50 for human HepG2 cells to IC50 for Plasmodium falciparum D2; assay type: toxicity, cell-based; details: read-out: Ratio IC50
[9] = test system: Liver; assay: (§1) Half life in mouse liver microsomes at 10 uM by LC-MS/MS analysis; assay type: ADME, Microsome; details: microsomes, 10 µM
[10] = test system: Liver microsomes; assay: (§2) Half life in human liver microsomes at 10 uM by LC-MS/MS analysis; assay type: ADME, Microsome; details: microsomes, 10 µM
[11] = as §1; assay type: ADME, Microsome; details: liver microsomes
[12] = as §2; assay type: ADME, Microsome; details: liver microsomes
[13] = test system: Plasmodium falciparum; assay: Antimalarial activity against multidrug-resistant Plasmodium falciparum TM90C2A after 72 hrs by MSF assay; assay type: functional, organism-based
Procedure, shortened: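 P. falciparum cultures at late-ring or early-trophozoite stage, 0.3% starting parasitemia and 2% hematocrit, were grown in plates predosed with quadruplicate 12-point two-fold dilutions in DMSO (final […]). Incubation was 72 h at 37 °C in 5% CO2/5% O2/90% N2. Lysis buffer with SYBR Green I (final 10x) was added, then 24 h dark at room temperature and fluorescence read. IC50/IC90 came from sigmoidal variable-slope nonlinear regression.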

[14] = test system: Plasmodium falciparum; assay: Antimalarial activity against multidrug-resistant Plasmodium falciparum TM90C2B after 72 hrs by MSF assay; assay type: functional, organism-based
[15] = test system: Plasmodium falciparum; assay: Ratio of mefloquine IC50 to compound IC50 against Plasmodium falciparum TM91C235; assay type: functional

Row | SMILES | IC50 [1] | selectivity ratio [2] | selectivity ratio [3] | IC50 [4] | IC50 [5] | IC50 [6] | inhibition [7] | selectivity ratio [8] | t1/2 [9] | t1/2 [10] | half-life at 10 µM [11] | half-life at 10 µM [12] | IC90 [1] | IC50 [13] | IC50 [14] | IC90 [14] | IC90 [5] | IC90 [6] | Ratio IC50 [15]
1 | CC(C)(C)c1ccc(CNCCNc2ccnc3cc(Cl)ccc23)cc1 | 24.7 nM | 245 | 419 | 10400 nM | 42.4 nM | 24.2 nM | 47% | 429 | – | – | – | – | – | – | – | – | – | – | –
2 | Clc1ccc2c(NCCCNCc3cnccc3Cl)ccnc2c1 | 31 nM | 52 | 121 | 3760 nM | 73 nM | 25.7 nM | 35.9% | 146 | 0.317 h | 0.267 h | – | – | – | – | – | – | – | – | –
3 | COc1ccncc1CNCCCNc1ccnc2cc(Cl)ccc12 | 53.2 nM | 57 | 93 | 4970 nM | 86.9 nM | 4.76 nM | 43.2% | 1040 | – | – | 1 h | 1 h | – | – | – | – | – | – | –
4 | COc1ccc(CNCCCNc2ccnc3cc(Cl)ccc23)cc1 | 50.6 nM | 86 | 95 | 4810 nM | 56.2 nM | 6.18 nM | 14% | 778 | 0.3 h | 1 h | – | – | – | – | – | – | – | – | –
5 | Clc1ccc2c(NCCCNCc3ccc(Br)cc3)ccnc2c1 | 6.18 nM | – | – | 4950 nM | 5.93 nM | 3.95 nM | 68% | – | – | – | 1 h | 1 h | 7.66 nM | 7.16 nM | 7.91 nM | 12.1 nM | 7.41 nM | 4.45 nM | –
6 | Clc1ccc2c(NCCCNCc3ccccc3)ccnc2c1 | 39.9 nM | 56 | 73 | 2910 nM | 52.2 nM | 17.2 nM | 51.8% | 169 | – | – | 1 h | 1 h | – | – | – | – | – | – | –
7 | Clc1ccc2c(NCCCNCc3ccncc3)ccnc2c1 | 76.4 nM | 176 | 469 | 35900 nM | 204 nM | 8.65 nM | 42.3% | 4150 | 0.15 h | 0.15 h | – | – | – | – | – | – | – | – | –
8 | Fc1ccc(CNCCNc2ccnc3cc(Cl)ccc23)cc1 | 55.2 nM | 350 | 291 | 16000 nM | 45.8 nM | 26.4 nM | 68% | 608 | – | – | – | – | – | – | – | – | – | – | –
9 | CCN(CC)CCCC(C)Nc1ccnc2cc(Cl)ccc12 (centres undefined) [CHLOROQUINE PHOSPHATE] | – | – | – | – | – | – | 7% | – | – | – | – | – | 476 nM | – | – | 602 nM | 942 nM | 19.2 nM | –
10 | CC(C)(C)c1ccc(CNCCCNc2ccnc3cc(Cl)ccc23)cc1 | 31.9 nM | 45 | 68 | 2170 nM | 48.4 nM | 21.7 nM | 50.3% | 100 | – | – | – | – | – | – | – | – | – | – | –
11 | Clc1ccc2c(NCCNCc3ccncc3)ccnc2c1 | 204 nM | 409 | 752 | 153000 nM | 375 nM | 60.7 nM | 24% | 2530 | – | – | – | – | – | – | – | – | – | – | –
12 | O[C@@H](c1cc(C(F)(F)F)nc2c(C(F)(F)F)cccc12)[C@H]1CCCCN1 (racemic) | – | – | – | – | – | – | 28% | – | – | – | – | – | – | 51.1 nM | – | – | – | 43.6 nM | –
13 | Fc1ccc(CNCCCNc2ccnc3cc(Cl)ccc23)cc1 | 29.4 nM | 110 | 185 | 5430 nM | 49.4 nM | 13.1 nM | 50.1% | 415 | – | – | – | – | – | – | – | – | – | – | –
14 | Clc1ccc2c(NCCNCc3cnccc3Cl)ccnc2c1 | 83.3 nM | 46 | 78 | 6500 nM | 141 nM | 63.8 nM | 23% | 102 | 0.617 h | 0.167 h | – | – | – | – | – | – | – | – | –
15 | Clc1ccc2c(NCCNCc3cccnc3)ccnc2c1 | 109 nM | 426 | 882 | 95900 nM | 225 nM | 53.4 nM | 25% | 1800 | – | – | – | – | – | – | – | – | – | – | –
16 | Clc1ccc2c(NCCCNCc3cccnc3)ccnc2c1 | 73.4 nM | 90 | 317 | 23300 nM | 260 nM | – | 39.9% | – | – | – | 1 h | 1 h | – | – | – | – | – | – | –
17 | Clc1ccc2c(NCCNCc3ccc(Br)cc3)ccnc2c1 | 9.98 nM | 695 | 660 | 6580 nM | 9.47 nM | 4.1 nM | 69% | 1610 | – | – | 1 h | 1 h | – | – | – | – | – | – | 4
18 | COc1ccncc1CNCCNc1ccnc2cc(Cl)ccc12 | 7.29 nM | – | – | – | 19 nM | – | 19% | – | 0.383 h | 0.633 h | – | – | – | – | – | – | – | – | –
19 | COc1ccc(CNCCNc2ccnc3cc(Cl)ccc23)cc1 | 16.1 nM | 406 | 362 | 5820 nM | 14.3 nM | 3.22 nM | 18% | 1810 | 0.1 h | 0.45 h | – | – | – | – | – | – | – | – | 4
20 | C[C@@H]1CC[C@H]2[C@@H](C)C(=O)O[C@@H]3O[C@@]4(C)CC[C@@H]1[C@]32OO4 [ARTEMISININ] | 13 nM | – | – | – | 6.7 nM | 9 nM | – | – | – | – | – | – | – | – | – | – | – | – | –
21 | Clc1ccc2c(NCCNCc3ccccc3)ccnc2c1 | 7.38 nM | – | – | 19400 nM | 10.9 nM | 6.41 nM | 52% | – | 0.383 h | – | – | 1 h | 9.3 nM | 9.94 nM | 9.3 nM | 12.5 nM | – | 9.62 nM | –
